# From ChEMBL document CHEMBL3808379, “Isouronium and N-hydroxyguanidinium derivatives as Cell growth inhibitors: A comparative study” (Eur J Med Chem, 2016)
# Tests used:
# [1] = Dissociation constant, pKa of the compound; format: physicochemical
# [2] = Binding affinity to salmon sperm DNA assessed as increase in thermal melting temperature by spectrophotometric analysis; settings: Salmonidae
# [3] = Cytotoxicity against human HL60 cells assessed as cell viability reduction incubated for 72 hrs by alamar blue assay; format: functional, cell-based; settings: HL-60, 72 h
# Procedure, shortened: (§1)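 HL-60 cells in log phase, 40,000 per well, were treated in triplicate with compound at 10–100 µM (final, 1:100 from ddH2O stocks) or 1% ddH2O vehicle for 72 h at 37 °C. AlamarBlue was then added for 4.5 h in the dark and fluorescence read at ex 544/em 590 nm. Viability is blank-subtracted and expressed as % of vehicle. IC50 comes from a sigmoidal fit; ≥3 independent experiments.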
# [4] = Cytotoxicity against human Kelly cells assessed as cell viability reduction incubated for 72 hrs by alamar blue assay; format: functional, cell-based
# Procedure, shortened: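 Kelly cells, 6000 per well, were allowed to attach for 24 h, then treated in triplicate at 0.1–100 µM final or with ddH2O vehicle for 72 h at 37 °C. AlamarBlue was added for 4.5 h in the dark and fluorescence read at ex 544/em 590 nm. Blank-subtracted % of vehicle; IC50 from a sigmoidal dose-response fit; ≥3 independent experiments.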
# [5] = Cell cycle arrest in human HL60 cells assessed as accumulation at G0/G1 phase at 50 uM after 24 hrs by propidium iodide staining-based flow cytometric analysis (reference value: 56.05 +/- 1.4%); format: functional; settings: HL-60
# [6] = Cell cycle arrest in human HL60 cells assessed as accumulation at G2/M phase at 50 uM after 24 hrs by propidium iodide staining-based flow cytometric analysis (reference value: 16.73 +/- 0.59%); format: functional; settings: HL-60
# [7] = Cell cycle arrest in human HL60 cells assessed as accumulation at G0/G1 phase at 50 uM after 72 hrs by propidium iodide staining-based flow cytometric analysis (reference value: 59.5 +/- 1.5%); format: functional; settings: HL-60
# [8] = Cell cycle arrest in human HL60 cells assessed as accumulation at polyploid Gn phase at 50 uM after 24 hrs by propidium iodide staining-based flow cytometric analysis (reference value: 2.96 +/- 0.79%); format: functional; settings: HL-60
# [9] = Cell cycle arrest in human HL60 cells assessed as accumulation at G2/M phase at 50 uM after 48 hrs by propidium iodide staining-based flow cytometric analysis (reference value: 11.35 +/- 1.05%); format: functional; settings: HL-60
# [10] = Cell cycle arrest in human HL60 cells assessed as accumulation at G2/M phase at 50 uM after 72 hrs by propidium iodide staining-based flow cytometric analysis (reference value: 10.53 +/- 0.81%); format: functional; settings: HL-60
# [11] = Cell cycle arrest in human HL60 cells assessed as accumulation at pre-G1 phase at 50 uM after 72 hrs by propidium iodide staining-based flow cytometric analysis (reference value: 2.21 +/- 0.57%); format: functional; settings: HL-60
# [12] = Cell cycle arrest in human HL60 cells assessed as accumulation at S phase at 50 uM after 48 hrs by propidium iodide staining-based flow cytometric analysis (reference value: 24.29 +/- 1.37%); format: functional; settings: HL-60
# [13] = Cell cycle arrest in human HL60 cells assessed as accumulation at G0/G1 phase at 50 uM after 48 hrs by propidium iodide staining-based flow cytometric analysis (reference value: 58.77 +/- 2.33%); format: functional; settings: HL-60
# [14] = Cell cycle arrest in human HL60 cells assessed as accumulation at polyploid Gn phase at 50 uM after 48 hrs by propidium iodide staining-based flow cytometric analysis (reference value: 3.02 +/- 0.56%); format: functional; settings: HL-60
# [15] = Cell cycle arrest in human HL60 cells assessed as accumulation at pre-G1 phase at 50 uM after 48 hrs by propidium iodide staining-based flow cytometric analysis (reference value: 1.41 +/- 0.32%); format: functional; settings: HL-60
# [16] = Cytotoxicity against human HL60 cells assessed as cell viability reduction at 100 uM incubated for 72 hrs by alamar blue assay; format: functional; settings: HL-60, 72 h; procedure, shortened: as §1
# [17] = Cell cycle arrest in human HL60 cells assessed as accumulation at pre-G1 phase at 50 uM after 24 hrs by propidium iodide staining-based flow cytometric analysis (reference value: 0.81 +/- 0.11%); format: functional; settings: HL-60
# [18] = Cell cycle arrest in human HL60 cells assessed as accumulation at polyploid Gn phase at 50 uM after 72 hrs by propidium iodide staining-based flow cytometric analysis (reference value: 3.43 +/- 0.48%); format: functional; settings: HL-60
# [19] = Cell cycle arrest in human HL60 cells assessed as accumulation at S phase at 50 uM after 72 hrs by propidium iodide staining-based flow cytometric analysis (reference value: 23.58 +/- 1.38%); format: functional; settings: HL-60
# [20] = Cell cycle arrest in human HL60 cells assessed as accumulation at S phase at 50 uM after 24 hrs by propidium iodide staining-based flow cytometric analysis (reference value: 24.46 +/- 1.15%); format: functional; settings: HL-60
# [21] = tested on: N=C(N)Oc1ccc(Sc2ccc(O)cc2)cc1; assay: Inhibition of bovine brain tubulin polymerization assessed as rate of tubulin polymerization at 1 mM mesured at 30 s intervals for 60 mins by spectrophotometric analysis (reference value: 3.647 mOD/min); settings: Bos taurus
# [22] = Cell cycle arrest in human Kelly cells assessed as accumulation at pre-G1 phase at 50 uM after 24 hrs by propidium iodide staining-based flow cytometric analysis (reference value: 6.12 +/- 0.95%); format: functional
# [23] = Cell cycle arrest in human Kelly cells assessed as accumulation at G0/G1 phase at 50 uM after 72 hrs by propidium iodide staining-based flow cytometric analysis (reference value: 46.82 +/- 1.46%); format: functional
# [24] = Cell cycle arrest in human Kelly cells assessed as accumulation at polyploid Gn phase at 25 uM after 24 hrs by propidium iodide staining-based flow cytometric analysis (reference value: 9.85 +/- 1.54%); format: functional
# [25] = Cell cycle arrest in human Kelly cells assessed as accumulation at polyploid Gn phase at 50 uM after 48 hrs by propidium iodide staining-based flow cytometric analysis (reference value: 8.97 +/- 1.27%); format: functional
# [26] = Cell cycle arrest in human Kelly cells assessed as accumulation at S phase at 25 uM after 72 hrs by propidium iodide staining-based flow cytometric analysis (reference value: 16.29 +/- 0.81%); format: functional
# [27] = Cell cycle arrest in human Kelly cells assessed as accumulation at G0/G1 phase at 25 uM after 72 hrs by propidium iodide staining-based flow cytometric analysis (reference value: 46.82 +/- 1.46%); format: functional
# [28] = Cell cycle arrest in human Kelly cells assessed as accumulation at G2/M phase at 50 uM after 72 hrs by propidium iodide staining-based flow cytometric analysis (reference value: 13.84 +/- 0.76%); format: functional
# [29] = Cell cycle arrest in human Kelly cells assessed as accumulation at pre-G1 phase at 25 uM after 24 hrs by propidium iodide staining-based flow cytometric analysis (reference value: 6.12 +/- 0.95%); format: functional
# [30] = Cell cycle arrest in human Kelly cells assessed as accumulation at polyploid Gn phase at 25 uM after 48 hrs by propidium iodide staining-based flow cytometric analysis (reference value: 8.97 +/- 1.27%); format: functional
# [31] = Cell cycle arrest in human Kelly cells assessed as accumulation at S phase at 50 uM after 24 hrs by propidium iodide staining-based flow cytometric analysis (reference value: 18.67 +/- 1.9%); format: functional
# [32] = Cell cycle arrest in human Kelly cells assessed as accumulation at G2/M phase at 50 uM after 24 hrs by propidium iodide staining-based flow cytometric analysis (reference value: 13.12 +/- 0.93%); format: functional
# [33] = Cell cycle arrest in human Kelly cells assessed as accumulation at S phase at 50 uM after 48 hrs by propidium iodide staining-based flow cytometric analysis (reference value: 19.05 +/- 2.11%); format: functional
# [34] = Cell cycle arrest in human Kelly cells assessed as accumulation at polyploid Gn phase at 50 uM after 24 hrs by propidium iodide staining-based flow cytometric analysis (reference value: 9.85 +/- 1.54%); format: functional
# [35] = Cell cycle arrest in human Kelly cells assessed as accumulation at G0/G1 phase at 50 uM after 48 hrs by propidium iodide staining-based flow cytometric analysis (reference value: 52.54 +/- 2.32%); format: functional
# [36] = Cell cycle arrest in human Kelly cells assessed as accumulation at S phase at 25 uM after 24 hrs by propidium iodide staining-based flow cytometric analysis (reference value: 18.67 +/- 1.9%); format: functional
# [37] = Cell cycle arrest in human Kelly cells assessed as accumulation at G0/G1 phase at 50 uM after 24 hrs by propidium iodide staining-based flow cytometric analysis (reference value: 52.37 +/- 1.44%); format: functional
# [38] = Cell cycle arrest in human Kelly cells assessed as accumulation at G2/M phase at 25 uM after 24 hrs by propidium iodide staining-based flow cytometric analysis (reference value: 13.12 +/- 0.93%); format: functional
# [39] = Cell cycle arrest in human Kelly cells assessed as accumulation at S phase at 25 uM after 48 hrs by propidium iodide staining-based flow cytometric analysis (reference value: 19.05 +/- 2.11%); format: functional
# [40] = Cell cycle arrest in human Kelly cells assessed as accumulation at pre-G1 phase at 50 uM after 72 hrs by propidium iodide staining-based flow cytometric analysis (reference value: 10.21 +/- 2.85%); format: functional
# [41] = Cell cycle arrest in human Kelly cells assessed as accumulation at pre-G1 phase at 25 uM after 72 hrs by propidium iodide staining-based flow cytometric analysis (reference value: 10.21 +/- 2.85%); format: functional
# [42] = Cell cycle arrest in human Kelly cells assessed as accumulation at G2/M phase at 25 uM after 48 hrs by propidium iodide staining-based flow cytometric analysis (reference value: 13.68 +/- 0.74%); format: functional
# [43] = Cell cycle arrest in human Kelly cells assessed as accumulation at G0/G1 phase at 25 uM after 24 hrs by propidium iodide staining-based flow cytometric analysis (reference value: 52.37 +/- 1.44%); format: functional
# [44] = Cell cycle arrest in human Kelly cells assessed as accumulation at polyploid Gn phase at 25 uM after 72 hrs by propidium iodide staining-based flow cytometric analysis (reference value: 13.07 +/- 0.25%); format: functional
# [45] = Cell cycle arrest in human Kelly cells assessed as accumulation at pre-G1 phase at 25 uM after 48 hrs by propidium iodide staining-based flow cytometric analysis (reference value: 5.88 +/- 1.13%); format: functional
# [46] = Cell cycle arrest in human Kelly cells assessed as accumulation at S phase at 50 uM after 72 hrs by propidium iodide staining-based flow cytometric analysis (reference value: 16.29 +/- 0.81%); format: functional
# [47] = Cell cycle arrest in human Kelly cells assessed as accumulation at G2/M phase at 25 uM after 72 hrs by propidium iodide staining-based flow cytometric analysis (reference value: 13.84 +/- 0.76%); format: functional
# [48] = Cell cycle arrest in human Kelly cells assessed as accumulation at pre-G1 phase at 50 uM after 48 hrs by propidium iodide staining-based flow cytometric analysis (reference value: 5.88 +/- 1.13%); format: functional
# [49] = Cell cycle arrest in human Kelly cells assessed as accumulation at polyploid Gn phase at 50 uM after 72 hrs by propidium iodide staining-based flow cytometric analysis (reference value: 13.07 +/- 0.25%); format: functional
# [50] = Cell cycle arrest in human Kelly cells assessed as accumulation at G2/M phase at 50 uM after 48 hrs by propidium iodide staining-based flow cytometric analysis (reference value: 13.68 +/- 0.74%); format: functional
# [51] = Cell cycle arrest in human Kelly cells assessed as accumulation at G0/G1 phase at 25 uM after 48 hrs by propidium iodide staining-based flow cytometric analysis (reference value: 52.54 +/- 2.32%); format: functional
compound,measurement,setting,value
N=C(N)Oc1ccccc1,pKa,[1],8.29
N=C(N)Oc1ccc(Cc2ccc(OC(=N)N)cc2)cc1,ΔTm,[2],4 °C
same,IC50,[3],> 100 µM
N=C(N)Oc1ccc(NC(=O)c2ccc(OC(=N)N)cc2)cc1,ΔTm,[2],2 °C
same,IC50,[3],> 100 µM
same,IC50,[4],> 100 µM
N=C(N)Oc1ccc(Sc2ccc(OC(=N)N)cc2)cc1,Activity,[5],52%
same,Activity,[6],18.1%
same,ΔTm,[2],6 °C
same,Activity,[7],35.5%
same,Activity,[8],3.11%
same,Activity,[9],29.1%
same,Activity,[10],21.9%
same,Activity,[11],4.87%
same,Activity,[12],21.9%
same,Activity,[13],38.3%
same,Activity,[14],8.42%
same,Activity,[15],2.25%
same,inhibition at 100 µM,[16],95.8%
same,IC50,[3],57.4 µM
same,Activity,[17],1.46%
same,Activity,[18],22%
same,Activity,[19],15.6%
same,Activity,[20],26.9%
same,IC50,[4],28.7 µM
Tubulin (Bos taurus) (from UniProt Q6B856+Q862L2+Q862F3),Vmax,[21],2.63 mOD/minute
N=C(N)Nc1ccccc1 [PHENYLGUANIDINE],pKa,[1],10.9
N=C(N)Oc1ccc(Oc2ccc(O)cc2)cc1,Activity,[22],24.3%
same,Activity,[23],29%
same,Activity,[24],13.5%
same,Activity,[25],4.19%
same,Activity,[26],16.4%
same,ΔTm,[2],4 °C
same,Activity,[27],26.2%
same,Activity,[28],2.44%
same,Activity,[29],20.4%
same,Activity,[30],6.91%
same,Activity,[31],16%
same,Activity,[32],8.23%
same,Activity,[33],11.7%
same,Activity,[34],7.77%
same,Activity,[35],25.2%
same,Activity,[36],25.6%
same,Activity,[37],42.1%
same,Activity,[38],11.3%
same,Activity,[39],27.5%
same,Activity,[40],49.5%
same,IC50,[3],36.9 µM
same,Activity,[41],48.4%
same,Activity,[42],7.65%
same,Activity,[43],31.2%
same,Activity,[44],4.09%
same,Activity,[45],38%
same,Activity,[46],17.3%
same,Activity,[47],5.04%
same,Activity,[48],50.7%
same,Activity,[49],2.69%
same,IC50,[4],17.3 µM
same,Activity,[50],3.5%
same,Activity,[51],22.2%
c1ccc(NC2=NCCN2)cc1,pKa,[1],9.16
N=C(N)Oc1ccc(Cc2ccc(O)cc2)cc1,ΔTm,[2],2 °C
same,IC50,[3],> 100 µM
